Experimental data taken from article PMC7941214 (Journal of medicinal chemistry, 2019).
Several values for one entry are separate records, joined by “and”; a condition that tells them apart may be missing. Equal values may be shown once.

Experiments:
[1] = tested on: P. aeruginosa NCTC 13437; test: Broth microdilution MIC/MBC, P. aeruginosa; type: cell-based, Pseudomonas aeruginosa; settings: for MIC P. aeruginosa NCTC 13437: value before the parentheses, two values = two repeats; for MBC P. aeruginosa NCTC 13437: value in parentheses
Outline: (§1)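 CLSI broth microdilution in cation-adjusted Mueller–Hinton broth. Log-phase cultures were diluted to 7.5 × 10^5 CFU/mL, then mixed 1:1 with 2-fold serial dilutions of gold complexes from DMSO or water stocks, in triplicate, and held 37 °C, 18 h, static. MIC: lowest concentration giving >90% inhibition by OD600 against medium-only and bacteria-only wells. […] E. coli ATCC 25922 quality control was checked each run with ciprofloxacin and […].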

[2] = tested on: E. cloacae NCTC 13405; test: Broth microdilution MIC/MBC, E. cloacae; type: cell-based, Enterobacter cloacae; settings: for MIC E. cloacae NCTC 13405: value before the parentheses, two values = two repeats; for MBC E. cloacae NCTC 13405: value in parentheses
Outline: as §1

[3] = tested on: K. pneumoniae ATCC 700603; test: Broth microdilution MIC/MBC, K. pneumoniae; type: cell-based, Klebsiella pneumoniae; settings: for MIC K. pneumoniae ATCC 700603: value before the parentheses, two values = two repeats; for MBC K. pneumoniae ATCC 700603: value in parentheses
Outline: as §1

[4] = tested on: E. faecium ATCC 700221; test: Broth microdilution MIC/MBC, E. faecium; type: cell-based, Enterococcus faecium; settings: for MIC E. faecium ATCC 700221: value before the parentheses, two values = two repeats; for MBC E. faecium ATCC 700221: value in parentheses
Outline: as §1

[5] = Log P determination; settings: n-octanol/water, Au by FAAS
[6] = tested on: S. aureus JE2 (USA300); test: Broth microdilution MIC/MBC, S. aureus; type: cell-based, Staphylococcus aureus; settings: for MIC S. aureus JE2 (USA300): value before the parentheses, two values = two repeats; for MBC S. aureus JE2 (USA300): value in parentheses
Outline: as §1

[7] = tested on: E. coli ATCC 25922; test: Broth microdilution MIC/MBC, E. coli; type: cell-based, Escherichia coli; settings: for MIC E. coli ATCC 25922: value before the parentheses, two values = two repeats; for MBC E. coli ATCC 25922: value in parentheses
Outline: as §1

[8] = tested on: A. baumannii NCTC 13420; test: Broth microdilution MIC/MBC, A. baumannii; type: cell-based, Acinetobacter baumannii; settings: for MIC A. baumannii NCTC 13420: value before the parentheses, two values = two repeats; for MBC A. baumannii NCTC 13420: value in parentheses

SMILES	MIC P. aeruginosa NCTC 13437 [1] [µM]	MBC P. aeruginosa NCTC 13437 [1] [µM]	MIC E. cloacae NCTC 13405 [2] [µM]	MBC E. cloacae NCTC 13405 [2] [µM]	fold enhancement of activity over auranofin, E. cloacae ([2]; vs auranofin)	MIC K. pneumoniae ATCC 700603 [3]	MBC K. pneumoniae ATCC 700603 [3] [µM]	MIC E. faecium ATCC 700221 [4]	MBC E. faecium ATCC 700221 [4] [µM]	log P [5]	MIC S. aureus JE2 (USA300) [6]	MBC S. aureus JE2 (USA300) [6] [µM]	MIC E. coli ATCC 25922 [7]	MBC E. coli ATCC 25922 [7] [µM]	MIC A. baumannii NCTC 13420 [8]	MBC A. baumannii NCTC 13420 [8] [µM]	fold enhancement of activity over auranofin, S. aureus ([6]; vs auranofin)	fold enhancement of activity over auranofin, E. coli ([7]; vs auranofin)	fold enhancement of activity over auranofin, E. faecium ([4]; vs auranofin)	MIC S. aureus [6]
CC[PH](CC)(CC)[Au][S]C1OC(CO)C(O)C(O)C1O [Compound 10, (1-Thio-β-D-galatopyranosato)(triethylphosphine) Gold(I)]	251	251	63	63	3	251 µM	251	0.1 µM and 0.2 µM	0.5	−0.73	0.02 µM	0.1	16 µM	16	31 µM	31	–	–	–	–
CC[PH](CC)(CC)[Au][S]C1OC(CO)C(O)C(O)C1O [Compound 11, (1-Thio-D-mannopyranosato)(triethylphosphine) Gold(I)]	502	502	125	251	–	502 µM	502	0.1 µM and 0.06 µM	0.5	−0.59	–	0.1	16 µM	16	31 µM	63	–	–	–	–
CC[P+](CC)(CC)[Au-][S][C@@H]1OC(CO)[C@@H](O)[C@H](O)C1NC(C)=O (stereo partly drawn) [Compound 12, (2-Acetamido-2-deoxy-1-thio-β-D-glucopyranosato)-(triethylphosphine) Gold(I)]	464	464	116	232	–	464 µM	464	0.05 µM and 0.1 µM	0.5	−0.89	0.02 µM	0.05	7 µM and 4 µM	7	15 µM and 29 µM	116	2–3	2–3	–	–
CC[PH](CC)(CC)[Au][O]C1OC(CO)C(OC2OC(CO)C(O)C(O)C2O)C(O)C1O [Compound 13, [β-D-Galactopyranosyl-(1→4)-β-D-glucopyranosato]-(triethylphosphine) Gold(I)]	381	381	190	190	–	381 µM	381	0.09 µM	0.4	–	–	0.09	24 µM	24	24 µM and 48 µM	190	–	–	–	–
CC[PH](CC)(CC)[Au][S]C1OC(CO)C(OC2OC(CO)C(O)C(O)C2O)C(O)C1O (stereo not shown) [Compound 14]	381	381	190	190	–	>381 µM	–	–	0.4	−1.69	–	0.09	12 µM	12	24 µM	24	–	–	–	–
CC[PH](CC)(CC)[Au][S]c1ccccc1 [Compound 15, (Benzenethiolato)(triethylphosphine) Gold(I)]	302	302	75	603	–	>603 µM	–	0.6 µM	1	2.20	0.02 µM	0.6	151 µM	151	–	> 603	–	–	–	–
CC[PH](CC)(CC)[Au][S]c1ccccc1N [Compound 16, (2-Aminobenzenethiolato)(triethylphosphine) Gold(I)]	291	291	–	–	–	146 µM	146	0.02 µM	0.1	0.61	0.009 µM	0.6	36 µM	36	18 µM and 36 µM	18	–	–	more than 7	in the nanomolar range
CC[P+](CC)(CC)[Au-][S]CC(=O)OC [Compound 22, (Methyl Mercaptoacetatato)(triethylphosphine) Gold(I)]	305	305	38	152	–	76 µM	76	–	0.6	1.75	–	0.02	76 µM	76	19 µM	76	–	–	–	in the nanomolar range
CC[P+](CC)(CC)[Au-][S]CC(F)(F)F [Compound 23, (2,2,2-Trifluoroethanethiolato)(triethylphosphine) Gold(I)]	149	149	37	149	–	149 µM	149	0.6 µM	1	2.08	0.009 µM	0.1	74 µM	74	37 µM and 74 µM	149	–	–	–	in the nanomolar range
CP(C)C.[Cl][Au] [Compound 24, (Trimethylphosphine)gold Chloride]	52	52	3	3	–	7 µM and 13 µM	13	0.4 µM	3	0.16	0.1 µM and 0.2 µM	1.6	7 µM	7	7 µM and 13 µM	13	–	–	–	–
CCCC[PH](CCCC)(CCCC)[Au][Cl] [Compound 26, (Tri-n-butylphosphine)gold Chloride]	74	74	>589	–	–	147 µM	147	5 µM	5	>3.99	2 µM	4	>589 µM	–	74 µM and 147 µM	147	–	–	–	–
[Cl][Au].c1ccc(P(c2ccccc2)c2ccccc2)cc1 [Compound 27, (Triphenylphosphine)gold Chloride]	>518	–	>518	–	–	>518 µM	–	4 µM	4	>3.94	1 µM and 2 µM	4	>518 µM	–	–	518	–	–	–	–
COc1ccc([P+]([Au-][Cl])(c2ccc(OC)cc2)c2ccc(OC)cc2)cc1 [Compound 28, (Tris(4-methoxyphenyl)phosphine)gold Chloride]	>438	–	>438	–	–	>438 µM	–	3 µM	3	>4.09	2 µM	3	>438 µM	–	>438 µM	–	–	–	–	–
Fc1ccc([PH+](c2ccc(F)cc2)c2ccc(F)cc2)cc1.[Cl][Au] [Compound 29, (Tris(4-fluorophenyl)phosphine)gold Chloride]	>467	–	>467	–	–	>467 µM	–	2 µM and 4 µM	4	>4.04	–	–	>467 µM	–	29 µM and 58 µM	233	–	–	–	–
